{"source": "ChEMBL document CHEMBL3351368", "about": "“Biphenyl-4-carboxylic acid [2-(1H-indol-3-yl)-ethyl]-methylamide (CA224), a nonplanar analogue of fascaplysin, inhibits Cdk4 and tubulin polymerization: evaluation of in vitro and in vivo anticancer activity” (J Med Chem, 2014)", "key": {"[1]": {"assay": "Growth inhibition of p53His273 mut, pRb+ human MiaPaCa cells after 48 hrs by MTT assay", "format": "functional", "settings": "MIA PaCa-2, 48 h", "in_short": "(§1)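 MTT cell proliferation assay. IC50 (µM) was defined as the concentration giving 50% inhibition of cell growth.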"}, "[2]": {"assay": "AUC (0 to infinity) in BALB/c mouse at 10 mg/kg, po", "format": "ADME, organism-based", "parameters": "time infinity, dose 10 mg/kg, route oral", "settings": "plasma", "in_short": "(§2)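 BALB/c mice given a single dose of 1.0 mg/kg IV or 10 mg/kg orally; plasma concentration followed over time and pharmacokinetic parameters derived from the time-concentration profile.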"}, "[3]": {"assay": "Oral bioavailability in BALB/c mouse at 10 mg/kg", "format": "ADME, organism-based", "settings": "in vivo", "in_short": "as §2"}, "[4]": {"assay": "Volume of distribution in BALB/c mouse at 1 mg/kg, iv", "format": "ADME, organism-based", "parameters": "dose 1 mg/kg, route intravenous", "settings": "in vivo", "in_short": "as §2"}, "MiaPaCa [5]": {"tested_on": "MiaPaCa", "assay": "Effect on phosphorylation of Cdk1 at Tyr15 in p53His273 mutant, pRb+ human MiaPaCa cells at IC50 concentration after 48 hrs by Western blot analysis", "format": "functional"}, "[6]": {"assay": "Growth inhibition of p53+, pRb+ human NCI-H460 cells after 48 hrs by MTT assay", "format": "functional, cell-based", "settings": "NCI-H460, 48 h", "in_short": "as §1"}, "A549 [7]": {"tested_on": "A549", "assay": "Anticancer activity against p53+, pRb+ human A549 cells assessed as reduction in colony formation efficiency at 1.4 uM after 24 hrs by visual count/crystal violet staining method", "format": "functional", "settings": "A549, 24 h", "in_short": "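Long-term survival assay. A549 and Calu-1 cells treated with a range of concentrations, colonies counted, efficiency expressed as percent of colonies versus untreated cultures. Means and standard deviations of three independent experiments.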"}, "Mus musculus [8]": {"tested_on": "Mus musculus", "assay": "Toxicity in human NCI-H460 cells xenografted in SCID mouse at 100 mg/kg, ip relative to untreated control", "format": "organism-based", "parameters": "dose 100 mg/kg, route intraperitoneal", "settings": "in vivo", "in_short": "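SCID female mice, 15-24 g, 6-8 weeks old, received 5.3 × 10^6 NCI-H460 cells subcutaneously on the dorsal side. Randomized at 4-6 mm tumors (about 6 days) into groups of 6 or 7, then dosed intraperitoneally for 9 consecutive days. Body weight recorded daily as percent of the start-of-treatment weight; >10% drop counted significant, >20% highly significant.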"}, "[9]": {"assay": "Clearance in BALB/c mouse at 1 mg/kg, iv", "format": "ADME, organism-based", "parameters": "dose 1 mg/kg, route intravenous", "settings": "in vivo", "in_short": "as §2"}, "NCI-H460 [10]": {"tested_on": "NCI-H460", "assay": "Induction of apoptosis in p53+, pRb+ human NCI-H460 cells assessed as fragmented nuclei/distrupted cell membrane at 1 to 10 uM by DAPI staining-based flow cytometry", "format": "functional", "settings": "TDE = time-dependent effect"}, "A549 [11]": {"tested_on": "A549", "assay": "Induction of p21 level in p53+, pRb+ human A549 cells at IC50 concentration after 24 hrs by Western blot analysis"}, "A549 [12]": {"tested_on": "A549", "assay": "Induction of apoptosis in p53+, pRb+ human A549 cells assessed as fragmented nuclei/distrupted cell membrane after 24 hrs by DAPI staining-based flow cytometry", "format": "functional"}, "A549 [13]": {"tested_on": "A549", "assay": "Cell cycle arrest in human A549 cells assessed as accumulation of cells at G2/M phase at IC50 concentration after 24 hrs by flow cytometry (reference value: 22%)", "format": "functional"}, "Mus musculus [14]": {"tested_on": "Mus musculus", "assay": "Toxicity in human HCT116 cells xenografted in SCID mouse at 100 mg/kg, ip relative to untreated control", "format": "organism-based, HCT-116", "parameters": "dose 100 mg/kg, route intraperitoneal", "settings": "in vivo", "in_short": "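SCID male mice, 18-25 g, 6-8 weeks old, received 6.6 × 10^6 HCT-116 cells subcutaneously on the dorsal side. Randomized into groups of 7 at 4-6 mm tumors (about 5 days), then dosed intraperitoneally for 9 consecutive days. Tumor size recorded every 2-5 days, weight = L×W²×0.5; %GI = 100 − %T/C. Body weight taken daily relative to start; Student t-test.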"}, "CYP2C9": {"molecular_target": "CYP2C9 (Homo sapiens, UniProt P11712)", "sequence (P11712 whole entry)": "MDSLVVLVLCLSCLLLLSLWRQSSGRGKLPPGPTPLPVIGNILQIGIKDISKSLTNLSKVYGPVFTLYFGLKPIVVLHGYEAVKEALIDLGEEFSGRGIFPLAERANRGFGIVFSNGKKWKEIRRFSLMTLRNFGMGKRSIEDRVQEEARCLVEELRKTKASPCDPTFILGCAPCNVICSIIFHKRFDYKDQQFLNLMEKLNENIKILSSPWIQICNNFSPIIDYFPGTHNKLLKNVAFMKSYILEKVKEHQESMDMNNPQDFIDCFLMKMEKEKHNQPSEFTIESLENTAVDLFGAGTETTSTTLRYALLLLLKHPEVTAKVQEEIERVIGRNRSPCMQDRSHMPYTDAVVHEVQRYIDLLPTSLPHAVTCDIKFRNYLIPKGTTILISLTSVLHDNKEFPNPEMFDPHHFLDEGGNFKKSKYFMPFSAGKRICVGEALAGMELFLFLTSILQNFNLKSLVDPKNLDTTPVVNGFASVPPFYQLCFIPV", "assay": "Inhibition of human recombinant CYP2C9 at 10 uM", "format": "ADME"}, "NCI-H358 [15]": {"tested_on": "NCI-H358", "assay": "Cell cycle arrest in human NCI-H358 cells assessed as accumulation of cells at G2/M phase at IC50 concentration after 18 hrs by flow cytometry in presence of […] uM hydroxyurea for 18 hrs (reference value: 33%)", "format": "functional"}, "[16]": {"assay": "Displacement of ethidium bromide from closed circular plasmid DNA (unknown origin) by fluorescence quenching assay"}, "[17]": {"assay": "Cmax in BALB/c mouse at 1 mg/kg, iv", "format": "ADME, organism-based", "parameters": "dose 1 mg/kg, route intravenous", "settings": "in vivo", "in_short": "as §2"}, "[18]": {"molecular_target": "Platelet-derived growth factor receptor (Homo sapiens) (UniProt P09619+P16234)", "assay": "Inhibition of human PDGFR assessed as enzyme activity at 10 uM", "format": "protein-complex assay"}, "MiaPaCa [19]": {"tested_on": "MiaPaCa", "assay": "Effect on p21 level in p53His273 mutant, pRb+ human MiaPaCa cells at IC50 concentration after 48 hrs by Western blot analysis", "format": "functional"}, "Tubulin (Homo sapiens)": {"molecular_target": "Tubulin (Homo sapiens) (UniProt P68371+Q9H4B7+P0DPH7+P68366+Q13509+Q71U36+P04350+Q3ZCM7+P07437+P68363+Q9BQE3+Q6PEY2+Q13885+Q9BVA1+Q9BUF5)", "assay": "Inhibition of tubulin (unknown origin) polymerization assessed as decrease in Vmax measured at 25 uM by spectrophotometry"}, "A549 [20]": {"tested_on": "A549", "assay": "Reduction Cdk1 level in p53+, pRb+ human A549 cells at IC50 concentration after 24 hrs by Western blot analysis"}, "[21]": {"assay": "Solubility in simulated gastric fluid", "format": "ADME"}, "LS174T": {"tested_on": "LS174T", "assay": "Reduction cyclin B1 level in p53+, pRb+ human LS 174T cells at IC50 concentration after 24 hrs by Western blot analysis"}, "[22]": {"assay": "Terminal half life in BALB/c mouse at 10 mg/kg, po", "format": "ADME, organism-based", "parameters": "dose 10 mg/kg, route oral", "settings": "in vivo, read-out: beta t1/2 (converted)", "in_short": "as §2"}, "A549 [23]": {"tested_on": "A549", "assay": "Cell cycle arrest in human A549 cells assessed as accumulation of cells at S phase at IC50 concentration after 24 hrs by flow cytometry (reference value: 29%)", "format": "functional"}, "NCI-H358 [24]": {"tested_on": "NCI-H358", "assay": "Cell cycle arrest in human NCI-H358 cells assessed as accumulation of cells at G0/G1 phase at IC50 concentration after 18 hrs by flow cytometry in presence of […] uM hydroxyurea for 18 hrs (reference value: 50%)", "format": "functional"}, "NCI-H460 [25]": {"tested_on": "NCI-H460", "assay": "Antitumor activity against human NCI-H460 cells xenografted in SCID mouse assessed as inhibition of tumor growth at 100 mg/kg, ip relative to untreated control", "format": "functional, organism-based", "parameters": "dose 100 mg/kg", "in_short": "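Female SCID mice (15-24 g, 6-8 weeks) were given 5.3 × 10^6 NCI-H460 cells s.c. on the dorsal side. At 4-6 mm tumours (about 6 days) they were randomised into groups of 6 or 7 and dosed i.p. for 9 consecutive days. Tumour size was recorded every 2-5 days; weight = L × W² × 0.5. %T/C and %GI = 100 − %T/C; Student t-test versus control.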"}, "BNL-CL2": {"tested_on": "BNL-CL2", "assay": "Cell cycle arrest in mouse BNL-CL2 cells assessed as accumulation of cells at G2/M phase at IC70 concentration after 48 hrs by flow cytometry", "format": "functional, cell-based", "in_short": "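Normal (BNL CL2) and SV40 large T-antigen transformed (BNL SV A.8) mouse embryonic hepatic cells were treated at IC50 or IC70 concentration for 48 h. Analysis was by FACS, with apoptosis taken as % cells in the sub-G1 peak. Untreated cells served as control.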"}}, "note": "pIC50: −log10 of the molar value. Calls of active or inactive are those of the source."}
{"smiles": "CN(CCc1c[nH]c2ccccc12)C(=O)c1ccc(-c2ccccc2)cc1", "values": [{"measurement": "pIC50", "setting": "[1]", "result": 5.40}, {"measurement": "AUC(0-inf)", "setting": "[2]", "result": 182, "unit": "ng·h/mL"}, {"measurement": "bioavailability", "setting": "[3]", "result": 9.6, "unit": "%"}, {"measurement": "Vd", "setting": "[4]", "result": 2.52, "unit": "L/kg"}, {"measurement": "Activity", "setting": "MiaPaCa [5]", "result": "inactive"}, {"measurement": "pIC50", "setting": "[6]", "result": 5.70}, {"measurement": "inhibition at 1.4 µM", "setting": "A549 [7]", "result": 50, "unit": "%"}, {"measurement": "Activity", "setting": "Mus musculus [8]", "result": "Non-toxic"}, {"measurement": "clearance", "setting": "[9]", "result": 88.3, "unit": "mL/min/kg"}, {"measurement": "Activity", "setting": "NCI-H460 [10]", "result": "tde"}, {"measurement": "Activity", "setting": "A549 [11]", "result": "Active"}, {"measurement": "Activity", "setting": "A549 [12]", "result": "Dose-dependent effect"}, {"measurement": "Activity", "setting": "A549 [13]", "result": 89, "unit": "%"}, {"measurement": "Activity", "setting": "Mus musculus [14]", "result": "Non-toxic"}, {"measurement": "inhibition at 10 µM", "setting": "CYP2C9", "result": 51, "unit": "%"}, {"measurement": "Activity", "setting": "NCI-H358 [15]", "result": 72, "unit": "%"}, {"measurement": "inhibition", "setting": "[16]", "result": "inactive"}, {"measurement": "Cmax", "setting": "[17]", "result": 371, "unit": "ng/mL"}, {"measurement": "inhibition", "setting": "[18]", "result": "inactive"}, {"measurement": "Activity", "setting": "MiaPaCa [19]", "result": "inactive"}, {"measurement": "Activity (milli optical density/minute)", "setting": "Tubulin (Homo sapiens)", "result": 0.4}, {"measurement": "inhibition", "setting": "A549 [20]", "result": "Active"}, {"measurement": "solubility", "setting": "[21]", "result": 125, "unit": "µg/mL"}, {"measurement": "inhibition", "setting": "LS174T", "result": "Active"}, {"measurement": "half-life", "setting": "[22]", "result": 1.16, "unit": "h"}, {"measurement": "Activity", "setting": "A549 [23]", "result": 4, "unit": "%"}, {"measurement": "Activity", "setting": "NCI-H358 [24]", "result": 16, "unit": "%"}, {"measurement": "Activity", "setting": "NCI-H460 [25]", "result": "Active"}, {"measurement": "Activity", "setting": "BNL-CL2", "result": "Active"}]}
